Data from ChEMBL document CHEMBL1157590, “Design, synthesis, and preliminary pharmacological evaluation of new imidazolinones as L-DOPA prodrugs” (Bioorg Med Chem, 2010).
Values after ≈ are worked out from the molar mass of the structure shown. Active and inactive are the calls of the source. The calls are words filed in the database; no cut-off is given here.

How the values were obtained:
[1] = Chemical stability assessed as half life in hydrochloric acid buffer at pH 1.3; format: physicochemical
How it was run: (§1)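 Prodrug hydrolysis was followed at 37 ± 0.5 °C. Line 3 used 0.02 M HCl buffer pH 1.3 (nonenzymatic simulated gastric fluid); line 4 used 0.02 M phosphate buffer pH 7.4. Each buffer contained 20% acetonitrile, and the reaction was started with 10^-4 M acetonitrile stock. Aliquots were analysed by HPLC. Kobs came from the slope of log(% residual prodrug) versus time; triplicate runs, mean ± SEM.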

[2] = Aqueous solubility after 15 mins by shake flask method; format: physicochemical; settings: water
Homo sapiens = species: Homo sapiens; assay: Metabolic stability in 80% human plasma assessed as half life at pH 7.4
[3] = Octanol-water partition coefficient, log P at pH 7.4 by HPLC; format: physicochemical
How it was run: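 Shake-flask method. About 5 mg of compound was shaken in 1 mL n-octanol and filtered, then an equal volume of phosphate buffer pH 7.4 was added. The mixture was inverted up to 200 times over 5 min and left 30 min for the phases to separate. Both phases were analysed by HPLC. Mean of three experiments, SEM reported.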

[4] = tested on: Radical scavenging activity; assay: Antioxidant activity assessed as DPPH radical scavenging activity; format: functional
How it was run: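 DPPH-HPLC method. Fresh 500 μM DPPH in methanol was mixed 1:1 by volume with antioxidant solutions made at 600, 300, 100 and 50 μM in methanol (DPPH final 250 μM). Residual DPPH was separated by reversed-phase C18 HPLC using a pH 3.0 phosphate/octanesulfonate/EDTA mobile phase with 6% acetonitrile. Vitamin E, caffeic acid and L-DOPA were run as references.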

[5] = Metabolic stability in 80% rat plasma assessed as half life at pH 7.4; format: ADME, cell-free
How it was run: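 Plasma was prepared from citrated blood (0.3% citric acid) of rats or humans by centrifugation at 3000 g and diluted to 80% with 0.02 M phosphate buffer pH 7.4. Drug from a 1 mg/mL acetonitrile stock was incubated at 37 °C with shaking. Timed aliquots were deproteinized with 0.01 M HCl in methanol, centrifuged and analysed by HPLC. First-order plots gave t1/2; triplicate, mean ± SEM.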

[6] = Chemical stability assessed as half life in phosphate buffer at pH 7.4; format: physicochemical; how it was run: as §1

Row | half-life [1] | solubility thermodynamic at 0.25 h [2] | half-life (Homo sapiens) | logD [3] | half-life [5] | half-life [6] | logP [3] | SMILES | Activity [4]
1 | 64.3 h | 260 µg/mL (≈ 0.773 mM) | 0.793 h | 0.94 | 1.89 h | 4.75 h |  | CCC1(CC)N[C@@H](Cc2ccc(O)c(O)c2)C(=O)N1CC(=O)OC | Active
2 |  | 3600 µg/mL (≈ 18.3 mM) |  |  |  |  | -2.38 | N[C@@H](Cc1ccc(O)c(O)c1)C(=O)O [LEVODOPA] | 
3 | 71.2 h | 26000 µg/mL (≈ 66.4 mM) | 0.392 h | 0.042 | 0.065 h | 11.6 h |  | COC(=O)CN1C(=O)[C@H](Cc2ccc(OC(C)=O)c(OC(C)=O)c2)NC1(C)C | inactive
4 | 189 h | 3990 µg/mL (≈ 12.9 mM) | 0.714 h | 0.101 | 1.17 h | 4.2 h |  | COC(=O)CN1C(=O)[C@H](Cc2ccc(O)c(O)c2)NC1(C)C | Active
